Laboratory results from ChEMBL document CHEMBL1773060, “Two-step synthesis of novel, bioactive derivatives of the ubiquitous cofactor nicotinamide adenine dinucleotide (NAD)” (J Med Chem, 2011).
Calls of active or inactive are those of the source. The rule behind the calls is not given here.

These compounds were tested against T1, NAD-dependent protein deacetylase sirtuin-1 (Homo sapiens) (UniProt Q96EB6) (assay: Inhibition of human recombinant GST-tagged SIRT1 at 50 uM after 4 hrs by homogeneous fluorescent deacetylase assay). Details: not given.
T1 sequence (whole entry): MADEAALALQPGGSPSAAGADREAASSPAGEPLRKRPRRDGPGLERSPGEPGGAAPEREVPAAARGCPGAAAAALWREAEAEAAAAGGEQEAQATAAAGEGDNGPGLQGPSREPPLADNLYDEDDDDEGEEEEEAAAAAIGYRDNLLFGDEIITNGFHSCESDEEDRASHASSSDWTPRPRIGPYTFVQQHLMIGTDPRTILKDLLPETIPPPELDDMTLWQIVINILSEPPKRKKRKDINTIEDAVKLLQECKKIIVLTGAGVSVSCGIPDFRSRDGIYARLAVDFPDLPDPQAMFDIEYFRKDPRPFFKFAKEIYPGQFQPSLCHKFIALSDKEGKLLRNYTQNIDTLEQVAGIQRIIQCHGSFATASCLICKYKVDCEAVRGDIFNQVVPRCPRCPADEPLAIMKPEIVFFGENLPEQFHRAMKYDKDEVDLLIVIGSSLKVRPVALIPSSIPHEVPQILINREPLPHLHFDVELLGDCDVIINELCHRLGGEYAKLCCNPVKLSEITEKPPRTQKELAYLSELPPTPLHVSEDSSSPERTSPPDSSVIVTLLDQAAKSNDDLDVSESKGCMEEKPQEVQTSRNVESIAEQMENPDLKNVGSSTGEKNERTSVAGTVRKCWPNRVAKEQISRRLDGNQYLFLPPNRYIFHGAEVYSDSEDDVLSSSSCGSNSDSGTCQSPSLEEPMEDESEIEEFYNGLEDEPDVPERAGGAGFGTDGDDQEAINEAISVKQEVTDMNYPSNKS

| SMILES | inhibition [%] |
| --- | --- |
| NC(=O)c1ccc[n+]([C@@H]2O[C@H](COP(=O)([O-])OP(=O)(O)OC[C@H]3O[C@@H](n4c(-c5ccco5)nc5c(N)ncnc54)[C@H](O)[C@@H]3O)[C@@H](O)[C@H]2O)c1 | 16 |
| Nc1ncnc2c1nc(-c1ccccc1)n2[C@@H]1O[C@H](CO)[C@@H](O)[C@H]1O | < 10 |
| Nc1ncnc2c1nc(Br)n2[C@@H]1O[C@H](CO)[C@@H](O)[C@H]1O | < 10 |
| Nc1ncnc2c1nc(Br)n2[C@@H]1O[C@H](COP(=O)(O)O)[C@@H](O)[C@H]1O | < 10 |
| NC(=O)c1ccc[n+]([C@@H]2O[C@H](COP(=O)([O-])OP(=O)(O)OC[C@H]3O[C@@H](n4c(Br)nc5c(N)ncnc54)[C@H](O)[C@@H]3O)[C@@H](O)[C@H]2O)c1 | 31 |

The next lines start with the values.

| inhibition [%] | SMILES |
| --- | --- |
| 20 | Cc1ccc(-c2nc3c(N)ncnc3n2[C@@H]2O[C@H](COP(=O)(O)OP(=O)([O-])OC[C@H]3O[C@@H]([n+]4cccc(C(N)=O)c4)[C@H](O)[C@@H]3O)[C@@H](O)[C@H]2O)cc1 |
| 17 | NC(=O)c1ccc[n+]([C@@H]2O[C@H](COP(=O)([O-])OP(=O)(O)OC[C@H]3O[C@@H](n4c(-c5ccccc5)nc5c(N)ncnc54)[C@H](O)[C@@H]3O)[C@@H](O)[C@H]2O)c1 |
| 18 | COc1ccc(-c2nc3c(N)ncnc3n2[C@@H]2O[C@H](COP(=O)(O)OP(=O)([O-])OC[C@H]3O[C@@H]([n+]4cccc(C(N)=O)c4)[C@H](O)[C@@H]3O)[C@@H](O)[C@H]2O)cc1 |
| 30 | NC(=O)c1ccc[n+]([C@@H]2O[C@H](COP(=O)([O-])OP(=O)(O)OC[C@H]3O[C@@H](n4c(-c5ccc(Cl)cc5)nc5c(N)ncnc54)[C@H](O)[C@@H]3O)[C@@H](O)[C@H]2O)c1 |

Each compound was assayed against T2, NAD-dependent protein deacetylase sirtuin-2 (Homo sapiens) (UniProt Q8IXJ6) (assay: Inhibition of human recombinant N-terminally His6-tagged SIRT2 at 50 uM after 4 hrs by homogeneous fluorescent deacetylase assay). Details: not given.
T2 sequence (whole entry): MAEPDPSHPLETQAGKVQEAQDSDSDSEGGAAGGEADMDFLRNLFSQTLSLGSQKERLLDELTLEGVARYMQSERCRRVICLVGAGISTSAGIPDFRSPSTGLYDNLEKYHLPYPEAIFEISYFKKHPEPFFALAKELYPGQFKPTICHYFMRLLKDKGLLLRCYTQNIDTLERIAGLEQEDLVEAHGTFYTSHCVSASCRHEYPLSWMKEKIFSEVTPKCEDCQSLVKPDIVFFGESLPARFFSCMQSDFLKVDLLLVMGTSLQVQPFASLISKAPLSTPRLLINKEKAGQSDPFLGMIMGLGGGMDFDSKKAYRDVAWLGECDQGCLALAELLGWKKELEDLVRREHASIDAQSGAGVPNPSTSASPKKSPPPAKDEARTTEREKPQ

| inhibition [%] | SMILES |
| --- | --- |
| 35 | NC(=O)c1ccc[n+]([C@@H]2O[C@H](COP(=O)([O-])OP(=O)(O)OC[C@H]3O[C@@H](n4c(-c5ccco5)nc5c(N)ncnc54)[C@H](O)[C@@H]3O)[C@@H](O)[C@H]2O)c1 |
| < 10 | Nc1ncnc2c1nc(-c1ccccc1)n2[C@@H]1O[C@H](CO)[C@@H](O)[C@H]1O |
| 16 | Nc1ncnc2c1nc(Br)n2[C@@H]1O[C@H](CO)[C@@H](O)[C@H]1O |
| < 10 | Nc1ncnc2c1nc(Br)n2[C@@H]1O[C@H](COP(=O)(O)O)[C@@H](O)[C@H]1O |

Each compound was assayed against T2, NAD-dependent protein deacetylase sirtuin-2 (Homo sapiens) (assay: Activity at human recombinant GST-tagged SIRT2 assessed as conversion of […] at 500 uM by fluorescence-based assay). Details: in the assay text read “His6-tagged” for “GST-tagged”.
Outline: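 Analogues, with NAD for comparison, were supplied at 500 μM as cosubstrate in place of NAD, in 8.3% (v/v) DMSO. Reaction used Z-(Ac)Lys-AMC (10.5 μM), 4 h at 37 °C. Trypsin/nicotinamide development followed, then fluorescence at ex 390/em 460 nm. Conversion compared against a blank without cofactor.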

| Activity | SMILES |
| --- | --- |
| Active | NC(=O)c1ccc[n+]([C@@H]2O[C@H](COP(=O)([O-])OP(=O)(O)OC[C@H]3O[C@@H](n4c(-c5ccccc5)nc5c(N)ncnc54)[C@H](O)[C@@H]3O)[C@@H](O)[C@H]2O)c1 |

The compounds below were run against T1, NAD-dependent protein deacetylase sirtuin-1 (Homo sapiens) (assay: Activity at human recombinant GST-tagged SIRT1 assessed as conversion of acetyllysine substrate to 7-amino-4-methylcoumarin at 500 uM by fluorescence-based assay). Details: not given.

| Activity | SMILES |
| --- | --- |
| Active | NC(=O)c1ccc[n+]([C@@H]2O[C@H](COP(=O)([O-])OP(=O)(O)OC[C@H]3O[C@@H](n4c(-c5ccccc5)nc5c(N)ncnc54)[C@H](O)[C@@H]3O)[C@@H](O)[C@H]2O)c1 |
